# Measured values: ChEMBL document CHEMBL3351736, “A promising camptothecin derivative: Semisynthesis, antitumor activity and intestinal permeability” (Eur J Med Chem, 2014)
# Activity calls are given as the source filed them. No cut-off for these calls is given here.
# Key:
# HeLa [1] = test: Cytotoxicity against human HeLa cells after 24 hrs by MTT assay; assay type: functional, cell-based
# In short: (§1)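 Cells seeded at 25000 per well and held 24 h at 37 °C in 5% CO2. Medium was then renewed and compounds added at increasing concentrations (DMSO 0.1%, or water for topotecan) for 24 h. MTT solution (5 mg/mL) was added for 3 h at 37 °C, then absorbance read at 570 nm, corrected at 630 nm. IC50 in µM.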
# Jurkat = test: Cytotoxicity against human Jurkat cells after 24 hrs by MTT assay; assay type: functional, cell-based; in short: as §1
# Caco-2 [2] = test: Induction of apoptosis in human Caco2 cells assessed as vital cells at 0.05 uM after 48 hrs by Annexin V/propidium iodide staining-based flow cytometric analysis (reference value: 96.67 +/- 1.02%); assay type: functional
# Caco-2 [3] = test: Induction of apoptosis in human Caco2 cells assessed as vital cells at 0.5 uM after 48 hrs by Annexin V/propidium iodide staining-based flow cytometric analysis (reference value: 96.67 +/- 1.02%); assay type: functional
# Caco-2 [4] = test: Induction of apoptosis in human Caco2 cells assessed as early apoptotic cells at 0.05 uM after 48 hrs by Annexin V/propidium iodide staining-based flow cytometric analysis (reference value: 0.72 +/- 0.03%); assay type: functional
# Caco-2 [5] = test: Induction of apoptosis in human Caco2 cells assessed as early apoptotic cells at 0.5 uM after 48 hrs by Annexin V/propidium iodide staining-based flow cytometric analysis (reference value: 0.72 +/- 0.03%); assay type: functional
# Caco-2 [6] = test: Induction of apoptosis in human Caco2 cells assessed as late apoptotic cells at 0.5 uM after 48 hrs by Annexin V/propidium iodide staining-based flow cytometric analysis (reference value: 2.20 +/- 0.77%); assay type: functional
# Caco-2 [7] = test: Induction of apoptosis in human Caco2 cells assessed as necrotic cells at 0.05 uM after 24 hrs by Annexin V/propidium iodide staining-based flow cytometric analysis (reference value: 0.41 +/- 0.02%); assay type: functional
# Caco-2 [8] = test: Induction of apoptosis in human Caco2 cells assessed as necrotic cells at 0.5 uM after 24 hrs by Annexin V/propidium iodide staining-based flow cytometric analysis (reference value: 0.41 +/- 0.02%); assay type: functional
# MDA-MB-231 [9] = test: Induction of apoptosis in human MDA-MB-231 cells assessed as inhibition of DNA synthesis at 0.8 to 1.6 uM after 24 hrs by BrdU staining-based ELISA; assay type: functional, cell-based
# In short: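 BrdU colorimetric cell proliferation ELISA. Cells seeded at 25,000 per well, compounds added 24 h after seeding and incubated 24 h. Cells fixed and the immunoassay run per kit. Absorbance read at 370-492 nm over 3 intervals of 5 min; absorbance difference proportional to BrdU incorporation. Mean of three separate experiments in triplicate, compared with untreated control.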
# MDA-MB-231 [10] = test: Induction of apoptosis in human MDA-MB-231 cells assessed as inhibition of DNA synthesis after 24 hrs by BrdU staining-based ELISA; assay type: functional, cell-based
# In short: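 Cells seeded at 25,000/well; compounds added 24 h after seeding at a range of concentrations and incubated 24 h. Cells fixed, then colorimetric BrdU-incorporation ELISA. Absorbance read at 370-492 nm over 3 intervals of 5 min. Mean of three separate experiments with triplicate samples.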
# HeLa [11] = test: Induction of apoptosis in human HeLa cells assessed as p53 phosphorylation at Ser15 by Western blotting analysis; assay type: functional, cell-based
# In short: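 Cells treated 24 h. About 10^6 cells lysed on ice 15 min in Hepes pH 7.4/Triton X-100 buffer with phosphatase and protease inhibitors, then spun 13,000 × g. 30 µg protein run on 12% SDS-PAGE and blotted to nitrocellulose. Primary anti-phospho-p53 (Ser15) and anti-p53 at 1:1000 for 2 h at room temperature, then HRP secondary and ECL densitometry. Results referred to untreated control.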
# [12] = Effective permeability from apical to basolateral side in human Caco2 cells at 50 uM after 15 to 90 mins by HPLC analysis; assay type: ADME, cell-based; settings: Caco-2, read-out: Peff
# In short: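 Caco-2 monolayers grown 19-22 days on polycarbonate transwell inserts (4.2 cm², 0.4 µm pore) at 37 °C, 5% CO2; TEER checked before and after each run. Compound added to donor side at 37 °C, 50 rpm. Receiver sampled at 15, 30, 60 and 90 min; donor sampled at start and end. HPLC analysis. Sodium azide, when used, placed on both sides. Three independent experiments.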
smiles,measurement,setting,value
CC[C@@]1(O)C(=O)OCc2c1cc1n(c2=O)Cc2cc3c(CN(C)C)c(O)ccc3nc2-1.Cl [TOPOTECAN HYDROCHLORIDE],IC50,HeLa [1],380 nM
same,IC50,Jurkat,127 nM
same,Activity,Caco-2 [2],45.2%
same,Activity,Caco-2 [3],38.26%
same,Activity,Caco-2 [4],2.36%
same,Activity,Caco-2 [5],5.74%
same,Activity,Caco-2 [6],53.12%
same,Activity,Caco-2 [7],3.64%
same,Activity,Caco-2 [8],8.54%
same,Activity,MDA-MB-231 [9],Active
same,inhibition,MDA-MB-231 [10],Dose-dependent effect
same,Activity,HeLa [11],inactive
same,Papp A→B at 50 µM,[12],1.77 ×10⁻⁶ cm/s
